The source of these data is ChEMBL document CHEMBL4261527, “Benzylsulfanyl benzo-heterocycle amides and hydrazones as new agents against drug-susceptible and resistant Mycobacterium tuberculosis” (Medchemcomm, 2017).

As a reminder, the MIC is the least concentration at which growth counts as inhibited. Low readings indicate greater potency, high ones weaker potency.

In brackets after ≈: the same amount, converted by molar mass. Activity calls are given as the source filed them. The rule behind the calls is not given here.

Experiment [1] has as its system Mycobacterium tuberculosis. Put plainly: Antimycobacterial activity against multidrug-resistant Mycobacterium tuberculosis clinical isolate. Type of experiment: functional. Summed up:
(§1)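 Clinical isolates coded 960 (drug-susceptible), 330 (MDR) and 431 (XDR); MIC reported in μM.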

The subject of experiment [2] is Mycobacterium tuberculosis. In words: Antimycobacterial activity against extensively drug-resistant Mycobacterium tuberculosis clinical isolate. Type of experiment: functional. Summed up:
as §1

Experiment [3] has as its system Mycobacterium tuberculosis. Put plainly: Antimycobacterial activity against ethambutol-resistant Mycobacterium tuberculosis ATCC 35837 by resazurin dye based fluorimetric method. Type of experiment: functional. Background: The colour change of resazurin is a common sign of viable cells or microbes.
Experiment [4] has as its system Mycobacterium tuberculosis. Put plainly: Antimycobacterial activity against rifampicin-resistant Mycobacterium tuberculosis H37Rv by resazurin dye based fluorimetric method. Type of experiment: functional.
Experiment [5] deals with Mycobacterium tuberculosis. In words: Antimycobacterial activity against streptomycin-resistant Mycobacterium tuberculosis ATCC 35820 by resazurin dye based fluorimetric method. Type of experiment: functional.
Experiment [6] concerns Mycobacterium tuberculosis. Put plainly: Antimycobacterial activity against ethionamide-resistant Mycobacterium tuberculosis ATCC 35830 by resazurin dye based fluorimetric method. Type of experiment: functional.
Experiment [7] deals with Mycobacterium tuberculosis. Put plainly: Antimycobacterial activity against kanamycin-resistant Mycobacterium tuberculosis ATCC 35827 by resazurin dye based fluorimetric method. The experiment is classed as functional.
Experiment [8] deals with Mycobacterium tuberculosis. In words: Antitubercular activity against Mycobacterium tuberculosis H37Ra harboring pTYOK infected in Balb/c mouse assessed as bacterial growth inhibition at 10 mg/kg qd measured at 2 days interval for 6 days by luminometric method. The experiment is classed as functional, organism-based. In a few lines:
(§2)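 Mice infected with marker-free autoluminescent Mtb H37Ra and dosed once daily for 6 consecutive days; vehicle CMC-Na. Read-out is the luminescence ratio RLU on day n over RLU on day 0, plotted against days after the first treatment.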

Experiment [9] relates to Mycobacterium tuberculosis. Put plainly: Potency index, ratio of isoniazid MIC to test compound MIC for extensively drug-resistant Mycobacterium tuberculosis clinical isolate. The experiment is classed as functional.
Experiment [10] has as its system Mycobacterium tuberculosis. In words: Potency index, ratio of ftivazide MIC to test compound MIC for extensively drug-resistant Mycobacterium tuberculosis clinical isolate. The experiment is classed as functional.
Experiment [11] deals with Mycobacterium tuberculosis. In words: Antitubercular activity against Mycobacterium tuberculosis H37Ra harboring pTYOK infected in Balb/c mouse assessed as bacterial growth inhibition at 3.1 mg/kg qd measured at 2 days interval for 6 days by luminometric method. The experiment is classed as functional, organism-based. In a few lines:
as §2

Turning to `O=C(NCc1ccc(CSc2nc3ccccc3o2)cc1)c1ccncc1`, the results for the MIC in experiment [1] and in [2] were 2 µM (≈ 0.751 µg/mL) and 16 µM (≈ 6.01 µg/mL), respectively.

Turning to `O=C(N/N=C/c1ccc(CSc2nc3ccccc3s2)cc1)c1ccncc1`, the MIC in experiment [1] amounted to 6.4 µM (≈ 2.59 µg/mL); in [3] it was 0.312 µg/mL (≈ 0.771 µM); in [4] it was 0.625 µg/mL (≈ 1.55 µM); in experiment [5], 0.312 µg/mL (≈ 0.771 µM); in [6] it was 1.25 µg/mL (≈ 3.09 µM); in experiment [7], 0.312 µg/mL (≈ 0.771 µM). For the same molecule, in experiment [2], the MIC is above 12.8 µM.

Turning to `CO[C@H]1/C=C/O[C@@]2(C)Oc3c(C)c(O)c4c(O)c(c(/C=N/N5CCN(C)CC5)c(O)c4c3C2=O)NC(=O)/C(C)=C\C=C\[C@H](C)[C@H](O)[C@@H](C)[C@@H](O)[C@@H](C)[C@H](OC(C)=O)[C@@H]1C` [RIFAMPIN], the MIC in [1] and in experiment [2] was above 19 µM each time. Also, the “growth inhibition (GI)” value in [8] was “Active”.

Consider `O=C(N/N=C/c1ccc(CSc2nc3ccccc3[nH]2)cc1)c1ccncc1`, for which the MIC stood at 6.4 µM (≈ 2.48 µg/mL) in experiment [1]; 0.156 µg/mL (≈ 0.403 µM) in [3]; 0.312 µg/mL (≈ 0.805 µM) in experiment [4]; 0.156 µg/mL (≈ 0.403 µM) in [5]; 1.25 µg/mL (≈ 3.23 µM) in [6]; 0.156 µg/mL (≈ 0.403 µM) in [7]. In addition, the MIC in experiment [2] is above 12.8 µM.

`COc1cc(/C=N/NC(=O)c2ccncc2)ccc1O` [FTIVAZIDE]: the MIC in experiment [1] was determined as 16 µM (≈ 4.34 µg/mL); in [3], 0.312 µg/mL (≈ 1.15 µM); in experiment [4], 0.312 µg/mL (≈ 1.15 µM); in [5], 0.312 µg/mL (≈ 1.15 µM); in experiment [6] it was 1.25 µg/mL (≈ 4.61 µM); in [7] it was 0.156 µg/mL (≈ 0.575 µM). Also, the MIC in experiment [2] was determined as 32 µM (≈ 8.68 µg/mL).

With `NNC(=O)c1ccncc1` [ISONIAZID], the values for the MIC in experiment [1] and in experiment [2] were 8 µM (≈ 1.1 µg/mL) and 64 µM (≈ 8.78 µg/mL), respectively.

On to `O=C(N/N=C/c1ccc(CSc2nc3ccccc3o2)cc1)c1ccncc1`, for which the MIC stood at 6.4 µM (≈ 2.49 µg/mL) in [1]; 0.156 µg/mL (≈ 0.402 µM) in experiment [3]; 0.312 µg/mL (≈ 0.803 µM) in experiment [4]; 0.156 µg/mL (≈ 0.402 µM) in [5]; 1.25 µg/mL (≈ 3.22 µM) in experiment [6]; 0.156 µg/mL (≈ 0.402 µM) in [7]. This molecule gave an MIC in experiment [2] of 3.2 µM (≈ 1.24 µg/mL). Moreover, the Ratio in [9] is reported as 20; in experiment [10] it was 10. Further, the “growth inhibition (GI)” value in experiment [11] was “Active”.
